Source: PubChem BioAssay
Hits are enriched below; roughly 3.2% of the tested compounds scored in any of these assays.
AF4-AF9 inh: blocks AF4 peptide binding to human AF9; P42568; AlphaScreen, biotin-AF4 peptide binding to FLAG-AF9; inhibition, % at 10 µM; actives 0.47% (n = 350,000);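 active = every replicate reaching a set inhibition limit, whatever the replicate mean, cut at about 25% in these data; inconclusive = mean inhibition reaches that limit but some replicates miss it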
Target sequence (P42568 whole entry, looked up): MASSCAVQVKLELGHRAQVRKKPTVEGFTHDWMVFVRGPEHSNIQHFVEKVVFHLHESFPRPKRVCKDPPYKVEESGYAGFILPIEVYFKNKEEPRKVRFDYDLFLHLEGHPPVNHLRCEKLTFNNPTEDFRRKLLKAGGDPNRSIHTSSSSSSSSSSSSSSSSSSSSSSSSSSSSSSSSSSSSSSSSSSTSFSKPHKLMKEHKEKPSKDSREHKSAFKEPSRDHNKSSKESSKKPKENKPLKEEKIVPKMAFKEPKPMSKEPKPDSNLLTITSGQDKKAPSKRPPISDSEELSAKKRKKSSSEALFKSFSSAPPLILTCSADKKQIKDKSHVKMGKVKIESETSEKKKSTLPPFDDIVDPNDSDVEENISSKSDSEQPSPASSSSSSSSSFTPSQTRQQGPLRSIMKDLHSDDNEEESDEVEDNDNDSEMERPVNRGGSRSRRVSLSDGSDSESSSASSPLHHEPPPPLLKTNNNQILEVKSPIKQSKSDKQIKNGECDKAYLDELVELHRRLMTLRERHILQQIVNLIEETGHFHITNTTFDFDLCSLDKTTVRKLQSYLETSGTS
S100A4 inh HTS: blocks human S100A4 binding to myosin IIA peptide | actives 0.14% (n = 360,000) | S100A4/TAMRA-MyoIIA peptide fluorescence polarization | P26447 | inhibition, % at 10.7 µM;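 active = mean inhibition of at least 70% across replicates, with every replicate also reaching that level; inconclusive = mean inhibition reaches 70% but some replicates fall short; inactive = mean inhibition below 70%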
Target sequence (P26447 whole entry, looked up): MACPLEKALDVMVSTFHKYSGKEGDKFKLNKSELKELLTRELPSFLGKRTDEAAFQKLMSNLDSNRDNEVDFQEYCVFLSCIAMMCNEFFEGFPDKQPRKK
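Test system – S100A4 monomer (human) · Compound – single-point compound testing · Schedule – 5 min incubation before reading · Probe or stimulus – TAMRA-labelled myosin IIA heavy-chain peptide probe, 5 nM · Benchmarks – neutral control DMSO, positive control TFP · Medium – Calcium-containing HEPES buffer, pH 7.2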
Ecoli rRNA inh: selective bacterial rRNA inhibition in E. coli; actives 1.6% (n = 350,000); GFP signal change (wild-type ribosome), % (no concentration beside the values); E. coli WT GFP vs humanized-ribosome RFP mutants, fluorescence, 24 h; stronger effect = lower value; DMSO median 0, no signal -100; AID 720706;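 active = significant combined selectivity score with lowered wild-type GFP, culture density cut under 30%, mutant RFP and density less affected; inactive = any of these conditions unmet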
Cneo AK release: causes C. neoformans cell lysis. actives 0.2% (n = 360,000). adenylate kinase release luminescence, 4 h; normalised: neutral wells 0, clomiphene wells 100. lysis activity, % at 15 µM. AID 651654;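 active = mean lysis activity across replicates of at least 80%, whatever share of replicates individually reach that level; inactive = mean lysis activity below 80%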
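Schedule: static 4 h at 37 °C with compound, 1 h detection; system: C. neoformans cells; benchmarks: Clomiphene as positive control; buffer or medium: fresh YPD medium; measure: luminescence rise reflecting yeast cell lysis; measured by: luminescent adenylate kinase detection reagent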
PfHsp90 yeast 2: inhibits growth of yeast expressing Plasmodium falciparum Hsp90. S. cerevisiae expressing PfHsp90, BacTiter-Glo ATP, 48 h; yeast lacking PDR1 and PDR3 efflux regulators. inhibition, % at 9.4 µM. actives 0.32% (n = 310,000);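 active = every replicate shows inhibition above about 80%, whatever the replicate mean, limit read from the data; inconclusive = mean inhibition reaches the set limit but some replicate falls short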
DENV2 CPE rescue: DENV2-induced cell death inhibition; DENV2-infected cells, cytopathic effect rescue, plate reader; CPE inhibition, % at 9.99 µM; actives 1.7% (n = 350,000); in the data active = CPE inhibition above about 20%, passing the limit was not always enough; inconclusive = no clear call, values can overlap the other calls; tested in BHK-21 cells
AID977621: growth inhibition of wild-type GFP E. coli, dose response, H69 mutant RFP, cherry-pick; E. coli wild-type GFP strain growth, fluorescence, 24 h; activity change, negative = inhibition at 50 µM; shares compounds with Ecoli rRNA inh; 1,900 tested, under 10 active;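 active = Wild-type ribosome reporter drop at least double the humanized mutant ribosome reporter drop, growth loss under a set limit; inconclusive = no clear call, values can overlap the other calls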;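 note: wild-type GFP and H69 mutant RFP strains grown together 50/50 in each well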
AID977628: growth of wild-type and h24-humanized E. coli strains – h24 mutant RFP vs wild-type GFP, cherry-pick, dose response; shares compounds with Ecoli rRNA inh; E. coli WT GFP strain growth, fluorescence, 24 h; activity change, negative = inhibition at 50 µM; 1,900 tested, under 10 active; AID 977628;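 active = compound lowering the normal-ribosome reporter at least twice as much as the humanized-ribosome reporter, growth loss under a set limit; inconclusive = no clear call, values can overlap the other calls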;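 note: wild-type GFP and h24 humanized RFP strains co-cultured 1 to 1 per well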
Numbers stand for hits; 0 = inactive; ? = inconclusive; - = no result given; ! = a repeat was not active.

SMILES	AF4-AF9 inh	S100A4 inh HTS	Ecoli rRNA inh	Cneo AK release	PfHsp90 yeast 2	DENV2 CPE rescue	AID977621	AID977628
COc1ccc(-n2ccnc2SCC(=O)NCc2ccccc2)c(OC)c1	0	0	-24.9	0	0	0	0	-
CCn1ccnc1CN1CCCC(C(=O)c2ccc3cc(OC)ccc3c2)C1 (stereo not drawn)	0	0	-32.7	0	-	0	0	0
CC(=O)N(C)C[C@H]1Oc2cc(-c3cncnc3)ccc2S(=O)(=O)N([C@H](C)CO)C[C@H]1C	0	0	0	0	-	0	-	-
O=C(CSCc1cnn(-c2ccccc2)c1-n1cccc1)NCc1cccnc1	0	0	-25.1	0	0	-	0	0
COc1ccc2c(CC(=O)NCc3ccc4c(c3)OCO4)coc2c1	0	0	-25	0	0	0	0	?
O=C(Nc1ccccc1F)N1CCCCN2[C@@H](CO)[C@H](c3ccc(C#Cc4cccnc4)cc3)[C@@H]2C1	0	0	-19	0	-	0	0	?
CCc1cccc(NC(=O)CN(C)S(=O)(=O)c2cccc3cccnc23)c1	0	0	-19.6	0	0	0	0	0
O=C(Nc1cccc(F)c1)N1C[C@@H]2[C@H](c3ccccc31)[C@H](CO)N2C(=O)Cc1ccccn1	0	0	-17.9	0	-	0	0	0
S=C(NCCCc1ccccc1)Nc1ccc(Cl)cc1	-	-	-	-	0	-	-	-
COc1ccc(S(=O)(=O)N[C@H]2CC[C@H](CC(=O)NCc3ccccc3F)O[C@@H]2CO)cc1	0	0	0	0	-	0	-	-
Cc1ccccc1S(=O)(=O)NCC[C@H]1CC[C@@H](NC(=O)C2CCCC2)[C@H](CO)O1	0	0	0	0	-	0	-	-
CS(=O)(=O)c1ccc(Cl)c(NC(=O)COC(=O)c2c(Cl)cccc2Cl)c1	0	0	-26	0	0	0	0	0
Cc1ccc(S(=O)(=O)N(C(=O)c2ccncc2)c2ccc(OC(=O)c3ccncc3)cc2)c(C)c1	0	0	-18	-	89	0	0	0
CCOc1ccc(NC(=O)N(CCC(C)C)C2CCN(C(C)=O)CC2)cc1	-	-	-	0	0	-	-	-
O=C(CN1CCCCC1)n1c2ccccc2c2ccccc21	-	0	-24	0	0	0	0	0
O=C(Nc1ccc2ncccc2c1)c1cccc(Br)c1	0	0	0	0	0	0	-	-
Cc1ccc(C(=O)N2CCN(c3ccc(NC(=O)c4ccc(Br)o4)cc3)CC2)cc1	-	-	-	0	0	-	-	-
C=CCN(CC=C)C(=O)c1ccc2nc(Cc3ccc(OC)c(OC)c3)oc2c1	0	0	-33	0	0	0	-	?
O=C(N/N=C/c1c[nH]c2ccccc12)c1ccccc1	0	0	0	0	0	0	-	-
COc1cccc(CC(=O)OC(C)C(=O)NCc2ccc3c(c2)OCO3)c1 (stereo not drawn)	0	0	-31	-	0	0	?	?
O=C(C[C@@H]1CC[C@@H]2[C@H](COC[C@@H](O)CN2S(=O)(=O)c2ccc(F)cc2)O1)NCC1CCCCC1	?	0	0	0	-	0	-	-
Cc1noc(C)c1NC(=O)Nc1ccc2c(c1)C(=O)N([C@H](C)CO)C[C@H](C)[C@@H](CN(C)S(=O)(=O)c1c(C)noc1C)OCCCC[C@@H](C)O2	0	0	0	0	-	0	-	-
CCOc1ccc2nc(NC(=O)CSc3nc(SC)ns3)sc2c1	0	0	-24	0	0	0	0	-
CC1(C)CC2CC(C)(CN2c2ncnc3ccccc23)C1 (stereo not drawn)	0	0	-27	0	0	0	0	?
COc1ccc(S(=O)(=O)N(C)C[C@H]2Oc3ccc(NC(=O)CCN4CCOCC4)cc3CC(=O)N([C@@H](C)CO)C[C@H]2C)cc1	0	0	0	0	-	0	-	-
SMILES	AF4-AF9 inh	S100A4 inh HTS	Ecoli rRNA inh	Cneo AK release	PfHsp90 yeast 2	DENV2 CPE rescue	AID977621	AID977628
CCc1cc2ccc(OC)cc2nc1SCC(=O)N1CCN(C(=O)c2ccco2)CC1	0	0	-26	0	0	0	0	-
C/C=C/c1ccc([C@@H]2[C@@H](CO)N3CCCCN(S(=O)(=O)c4cccc(C)c4)C[C@@H]23)cc1	0	0	0	0	-	0	-	-
C[C@@H]1CN([C@H](C)CO)C(=O)c2cccc(NS(=O)(=O)c3ccc(Cl)cc3)c2O[C@@H]1CN(C)Cc1ccc(C(=O)Nc2ccccc2N)cc1	0	0	0	0	-	0	-	-
O=C(COC(=O)c1ccccc1O)NCCC1=CCCCC1	0	0	-22	-	0	0	0	?
Nc1nc(Nc2ccccc2)nc(NCc2ccco2)c1[N+](=O)[O-]	-	-	-	0	0	-	-	-
O=C(CNC(=O)C(c1ccccc1)c1ccccc1)N/N=C\c1cccc(O)c1	0	0	0	0	0	0	-	-
COCCNC(=O)[C@@H]1[C@@H](CO)[C@@H]2Cn3c(ccc(-c4ccccc4)c3=O)[C@H]1N2C(=O)NC(C)C	0	0	0	0	-	?	-	-
O=S(=O)(NC1CC2CCC1C2)c1ccc2c(c1)OCCO2 (stereo not drawn)	-	-	-	0	0	-	-	-
COCC(=O)N1[C@@H]2CN(C(=O)Nc3ccccc3F)c3ccccc3[C@@H]2[C@@H]1CO	0	?	-18.5	0	-	0	0	?
CCCN1C[C@@H](C)[C@H](OC)CN(C)C(=O)c2ccc(NC(=O)c3ccccc3)cc2OC[C@@H]1C	0	0	0	0	-	0	-	-
COc1ccc(CN2CCC3CC2c2cc(Cl)ccc23)cc1 (stereo not drawn)	0	0	-21	0	0	0	?	?
Cc1ccc2oc(=O)n(CC(=O)OCCC(C)C)c2c1	0	0	-18	0	0	0	0	0
COc1ccc(S(=O)(=O)N(C)C[C@@H]2Oc3ccc(NS(=O)(=O)c4cccs4)cc3CC(=O)N([C@@H](C)CO)C[C@H]2C)cc1	0	0	0	0	-	0	-	-
C[C@@H]1CN([C@@H](C)CO)C(=O)c2cc(-c3cccc(F)c3)cnc2O[C@H]1CN(C)CC1CCOCC1	-	0	0	0	-	0	-	-
COc1ccccc1NC(=O)N1CCCCN2[C@@H](CO)[C@H](c3ccc(C#Cc4ccccc4)cc3)[C@@H]2C1	0	0	-30	0	-	0	0	-
CCC(=O)N1[C@H](CO)[C@@H]2c3ccccc3N(C(=O)Nc3ccc(Cl)cc3)C[C@@H]21	0	0	-22.4	0	-	?	0	-
